Active and inactive are the calls of the source. No cut-off for these calls is given here.
What was measured:
Coxsackievirus B4 [1] = experiment: Antiviral activity against Coxsackievirus B4 infected in human cervix carcinoma cells assessed as inhibition of virus-induced cytopathic effect at 0.32 to 100 uM; type: functional, organism-based
How it was run: (§1)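 Confluent cell cultures were infected with 100 CCID50 of virus in the presence of test compound at 100, 40, 8, 1.6 and 0.32 μM. Cytopathic effect was scored once it was complete in untreated infected controls.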

Influenza B virus = experiment: Antiviral activity against Influenza B virus infected in MDCK cells assessed as inhibition of virus-induced cytopathic effect at 0.32 to 100 uM; type: functional, organism-based
How it was run: (§2)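 Confluent MDCK monolayers were infected in the presence of the compound at 100, 40, 8, 1.6 and 0.32 μM. Viral cytopathicity was scored once it was complete in untreated infected control cultures.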

HCT-116 = experiment: Cytostatic activity against human HCT116 cells after 72 hrs by MTT assay; type: functional, cell-based; conditions: HCT-116, 72 h
How it was run: (§3)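 Monolayers in DMEM with 10% FBS, 2 mM L-glutamine and penicillin/streptomycin, 37 °C, 5% CO2. Seeded at 1–3 × 10^4 cells/ml, then compound added in tenfold dilutions (10⁻⁸–10⁻⁴ M) for 72 h. MTT read at 570 nm; percent growth taken against time-zero and untreated controls. IC50 by linear regression; quadruplicate, at least two experiments.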

Feline coronavirus = experiment: Antiviral activity against Feline coronavirus infected in feline CRFK cells assessed as inhibition of virus-induced cytopathic effect at 0.32 to 100 uM; type: functional, organism-based; how it was run: as §1
Felid alphaherpesvirus 1 = experiment: Antiviral activity against Feline herpesvirus infected in feline CRFK cells assessed as inhibition of virus-induced cytopathic effect at 0.32 to 100 uM; type: functional, organism-based; how it was run: as §1
[2] = tested on: Human immunodeficiency virus 2; experiment: Antiviral activity against HIV2 ROD infected in human CEM cells assessed as inhibition of virus-induced CEM giant cell formation at 0.32 to 100 uM after 4 days; type: functional, organism-based; conditions: ISOLATE ROD, CCRF-CEM
How it was run: (§4)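 CEM cells (~3 × 10^5 cells/cm³) exposed to 100 CCID50/ml of virus and seeded into wells holding compound dilutions. Incubated 4 days at 37 °C, then giant cell formation examined microscopically.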

[3] = tested on: Radical scavenging activity; experiment: Antioxidant activity assessed as DPPH free radical scavenging activity at 100 uM after 60 mins by spectrophotometric analysis; type: functional
How it was run: (§5)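 0.05 mM DPPH in absolute ethanol mixed with an equal volume of compound in DMSO (final 100 μM). Shaken and left 20 or 60 min, then absorbance read at 517 nm and percent activity calculated. Three replicates, averaged.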

Human respirovirus 3 = experiment: Antiviral activity against Parainfluenza virus 3 infected in african green monkey Vero cells assessed as inhibition of virus-induced cytopathic effect at 0.32 to 100 uM; type: functional, organism-based; how it was run: as §1
[4] = tested on: Human immunodeficiency virus 1; experiment: Antiviral activity against HIV1 3B infected in human CEM cells assessed as inhibition of virus-induced CEM giant cell formation at 0.32 to 100 uM after 4 days; type: functional, organism-based; conditions: CCRF-CEM; how it was run: as §4
[5] = tested on: Vesicular stomatitis virus; experiment: Antiviral activity against Vesicular stomatitis virus infected in human cervix carcinoma cells assessed as inhibition of virus-induced cytopathic effect at 0.32 to 100 uM; type: functional, organism-based
How it was run: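 Confluent human cervix carcinoma (HeLa) cultures received 100 CCID50 of VSV together with the compound at 100, 40, 8, 1.6 or 0.32 μM. Cytopathicity was read at the point of full CPE in infected, untreated control wells.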

Glycine max = experiment: Inhibition of soybean LOX assessed as conversion of sodium linoleate to 13- hydroperoxylinoleic acid at 100 uM
L1210 = experiment: Cytostatic activity against mouse L1210 cells after 2 days by coulter counter analysis; type: functional, cell-based; conditions: L1210, 48 h
How it was run: (§6)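 300,000–500,000 cells/ml mixed 1:1 with compound dilutions and incubated at 37 °C for 2 days (L1210) or 3 days (CEM, HeLa). Cell number counted with a Coulter counter; HeLa trypsinized before counting.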

CCRF-CEM = experiment: Cytostatic activity against human CEM cells after 3 days by coulter counter analysis; type: functional, cell-based; conditions: 72 h; how it was run: as §6
[6] = Antioxidant activity assessed as inhibition of AAPH-induced linoleic acid lipid peroxidation by measuring conjugated diene hydroperoxide level; type: functional; parameters: concentration or dose not given beside the values; conditions: dose or concentration not given here
How it was run: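 Linoleic acid sodium salt (10 μL of 16 mM) in 0.05 M phosphate buffer pH 7.4 at 37 °C. Oxidation started under air with 50 μL of 40 mM AAPH. Conjugated diene hydroperoxide formation followed as absorbance rise at 234 nm; control contains the same DMSO level. At least triplicate.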

MCF7 = experiment: Cytostatic activity against human MCF7 cells after 72 hrs by MTT assay; type: functional, cell-based; conditions: MCF7, 72 h; how it was run: as §3
Influenza A virus [7] = experiment: Antiviral activity against Influenza A virus H3N2 infected in MDCK cells assessed as inhibition of virus-induced cytopathic effect at 0.32 to 100 uM; type: functional, organism-based; how it was run: as §2
[8] = tested on: Vesicular stomatitis virus; experiment: Antiviral activity against VSV infected in human lung fibroblast assessed as inhibition of virus-induced cytopathic effect at 0.32 to 100 uM; type: functional, organism-based
Human alphaherpesvirus 2 = experiment: Antiviral activity against HSV2 G infected in human lung fibroblast assessed as inhibition of virus-induced cytopathic effect at 0.32 to 100 uM; type: functional, organism-based; conditions: strain G; how it was run: as §1
[9] = tested on: Radical scavenging activity; experiment: Antioxidant activity assessed as DPPH free radical scavenging activity at 100 uM after 20 mins by spectrophotometric analysis; type: functional; how it was run: as §5
Coxsackievirus B4 [10] = experiment: Antiviral activity against Coxsackievirus B4 infected in african green monkey Vero cells assessed as inhibition of virus-induced cytopathic effect at 0.32 to 100 uM; type: functional, organism-based; how it was run: as §1
Punta Toro virus = experiment: Antiviral activity against Punta Toro virus infected in african green monkey Vero cells assessed as inhibition of virus-induced cytopathic effect at 0.32 to 100 uM; type: functional, organism-based; how it was run: as §1
HeLa = experiment: Cytostatic activity against human HeLa cells after 3 days by coulter counter analysis; type: functional, cell-based; conditions: 72 h; how it was run: as §6
[11] = tested on: Respiratory syncytial virus; experiment: Antiviral activity against RSV infected in human cervix carcinoma cells assessed as inhibition of virus-induced cytopathic effect at 0.32 to 100 uM; type: functional, organism-based; how it was run: as §1
NCI-H460 = experiment: Cytostatic activity against human NCI-H460 cells after 72 hrs by MTT assay; type: functional, cell-based; conditions: NCI-H460, 72 h; how it was run: as §3
[12] = tested on: Mammalian orthoreovirus 1; experiment: Antiviral activity against Reovirus-1 infected in african green monkey Vero cells assessed as inhibition of virus-induced cytopathic effect at 0.32 to 100 uM; type: functional, organism-based; how it was run: as §1
Influenza A virus [13] = experiment: Antiviral activity against Influenza A virus H1N1 infected in MDCK cells assessed as inhibition of virus-induced cytopathic effect at 0.32 to 100 uM; type: functional, organism-based; how it was run: as §2
Vaccinia virus = experiment: Antiviral activity against Vaccinia virus infected in human lung fibroblast assessed as inhibition of virus-induced cytopathic effect at 0.32 to 100 uM; type: functional, organism-based; conditions: Orthopoxvirus vaccinia
Human alphaherpesvirus 1 = experiment: Antiviral activity against HSV1 KOS infected in human lung fibroblast assessed as inhibition of virus-induced cytopathic effect at 0.32 to 100 uM; type: functional, organism-based; how it was run: as §1
Sindbis virus = experiment: Antiviral activity against Sindbis virus infected in african green monkey Vero cells assessed as inhibition of virus-induced cytopathic effect at 0.32 to 100 uM; type: functional, organism-based; how it was run: as §1

## CC(C(=O)NNC(=O)NNC(=O)NO)c1cccc(Oc2ccccc2)c1 (stereo unspecified)
Coxsackievirus B4 [1]
  inhibition: inactive
Influenza B virus
  inhibition: inactive
HCT-116
  IC50: > 100 µM
Feline coronavirus
  inhibition: inactive
Felid alphaherpesvirus 1
  inhibition: inactive
[2]
  inhibition: inactive
[3]
  Activity: 48%
Human respirovirus 3
  inhibition: inactive
[4]
  inhibition: inactive
[5]
  inhibition: inactive
Glycine max
  inhibition: inactive
L1210
  IC50: > 250 µM
CCRF-CEM
  IC50: > 250 µM
[6]
  inhibition: 13%
MCF7
  IC50: > 100 µM
Influenza A virus [7]
  inhibition: inactive
[8]
  inhibition: inactive
Human alphaherpesvirus 2
  inhibition: inactive
[9]
  Activity: 23%
Coxsackievirus B4 [10]
  inhibition: inactive
Punta Toro virus
  inhibition: inactive
HeLa
  IC50: ≥ 250 µM
[11]
  inhibition: inactive
NCI-H460
  IC50: > 100 µM
[12]
  inhibition: inactive
Influenza A virus [13]
  inhibition: inactive
Vaccinia virus
  inhibition: inactive
Human alphaherpesvirus 1
  inhibition: inactive
Sindbis virus
  inhibition: inactive

## CC(C(=O)NNC(=O)NNC(=O)NOCc1ccccc1)c1cccc(Oc2ccccc2)c1 (stereo unspecified)
Coxsackievirus B4 [1]
  inhibition: inactive
Influenza B virus
  inhibition: inactive
HCT-116
  IC50: 84 µM
Feline coronavirus
  inhibition: inactive
Felid alphaherpesvirus 1
  inhibition: inactive
[2]
  inhibition: inactive
[3]
  Activity: 15%
Human respirovirus 3
  inhibition: inactive
[4]
  inhibition: inactive
[5]
  inhibition: inactive
Glycine max
  inhibition: inactive
L1210
  IC50: 103 µM
CCRF-CEM
  IC50: 90 µM
[6]
  inhibition: 26%
MCF7
  IC50: 26 µM
Influenza A virus [7]
  inhibition: inactive
[8]
  inhibition: inactive
Human alphaherpesvirus 2
  inhibition: inactive
[9]
  Activity: 8%
Coxsackievirus B4 [10]
  inhibition: inactive
Punta Toro virus
  inhibition: inactive
[11]
  inhibition: inactive
NCI-H460
  IC50: > 100 µM
[12]
  inhibition: inactive
Influenza A virus [13]
  inhibition: inactive
Vaccinia virus
  inhibition: inactive
Human alphaherpesvirus 1
  inhibition: inactive
Sindbis virus
  inhibition: inactive

## CC(C)Cc1ccc(C(C)C(=O)NNC(=O)NNC(=O)NOCc2ccccc2)cc1 (stereo unspecified)
Coxsackievirus B4 [1]
  inhibition: inactive
Influenza B virus
  inhibition: inactive
HCT-116
  IC50: 56 µM
Feline coronavirus
  inhibition: inactive
Felid alphaherpesvirus 1
  inhibition: inactive
[2]
  inhibition: inactive
[3]
  Activity: 18%
Human respirovirus 3
  inhibition: inactive
[4]
  inhibition: inactive
[5]
  inhibition: inactive
Glycine max
  inhibition: inactive
CCRF-CEM
  IC50: 106 µM
[6]
  inhibition: 13%
MCF7
  IC50: 19 µM
Influenza A virus [7]
  inhibition: inactive
[8]
  inhibition: inactive
Human alphaherpesvirus 2
  inhibition: inactive
[9]
  Activity: 11%
Coxsackievirus B4 [10]
  inhibition: inactive
Punta Toro virus
  inhibition: inactive
HeLa
  IC50: 98 µM
[11]
  inhibition: inactive
NCI-H460
  IC50: 71 µM
[12]
  inhibition: inactive
Influenza A virus [13]
  inhibition: inactive
Vaccinia virus
  inhibition: inactive
Human alphaherpesvirus 1
  inhibition: inactive
Sindbis virus
  inhibition: inactive

## CC(C(=O)NNC(=O)NC1CCCCC1)c1cccc(Cc2ccccc2)c1 (stereo unspecified)
Coxsackievirus B4 [1]
  inhibition: inactive
Influenza B virus
  inhibition: inactive
HCT-116
  IC50: 22 µM
Feline coronavirus
  inhibition: inactive
Felid alphaherpesvirus 1
  inhibition: inactive
[2]
  inhibition: inactive
[3]
  Activity: 10%
Human respirovirus 3
  inhibition: inactive
[4]
  inhibition: inactive
[5]
  inhibition: inactive
Glycine max
  inhibition: 10%
CCRF-CEM
  IC50: 25 µM
[6]
  inhibition: 31%
MCF7
  IC50: 16 µM
Influenza A virus [7]
  inhibition: inactive
[8]
  inhibition: inactive
Human alphaherpesvirus 2
  inhibition: inactive
[9]
  Activity: 3%
Coxsackievirus B4 [10]
  inhibition: inactive
Punta Toro virus
  inhibition: inactive
HeLa
  IC50: 45 µM
[11]
  inhibition: inactive
NCI-H460
  IC50: 23 µM
[12]
  inhibition: inactive
Influenza A virus [13]
  inhibition: inactive
Vaccinia virus
  inhibition: inactive
Human alphaherpesvirus 1
  inhibition: inactive
Sindbis virus
  inhibition: inactive

## Cc1c(C)c2c(c(C)c1O)CCC(C)(C(=O)O)O2 (stereo unspecified)
[6]
  inhibition: 63%

## CC(Cc1ccc(O)c(O)c1)C(C)Cc1ccc(O)c(O)c1 (stereo unspecified)
[3]
  Activity: 91%
[9]
  Activity: 80%

From ChEMBL document CHEMBL2010803, “Novel NSAID 1-acyl-4-cycloalkyl/arylsemicarbazides and 1-acyl-5-benzyloxy/hydroxy carbamoylcarbazides as potential anticancer agents and antioxidants” (Eur J Med Chem, 2012)
